Results from ChEMBL document CHEMBL2401736, “HCV NS5A replication complex inhibitors. Part 5: discovery of potent and pan-genotypic glycinamide cap derivatives” (Bioorg Med Chem Lett, 2013).

How the values were obtained:
[1] = test system: Bovine viral diarrhea virus 1; experiment: Antiviral activity against Bovine viral diarrhea virus by luciferase assay; format: functional, organism-based
Method in brief: (§1)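 EC50 values are means of at least two experiments, with at most threefold variation between them.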

[2] = test system: Hepatitis C virus; experiment: Antiviral activity against Hepatitis C virus genotype 1a by ELISA; format: functional, organism-based, Hepacivirus hominis, subtype 1a; method in brief: as §1
[3] = test system: Hepatitis C virus; experiment: Antiviral activity against Hepatitis C virus genotype 1b by FRET assay; format: functional, organism-based, Hepacivirus hominis; method in brief: as §1
[4] = Dissociation constant, pKa of the compound in MeOH/H2O at pH 2 to 11; format: physicochemical
Method in brief: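 pKa found by potentiometric titration over pH 2–11 in varying MeOH/H2O mixtures.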

[5] = Bovine viral diarrhea virus isolates and strains

| SMILES | EC50 [1, 5] [nM] | EC50 ([2]; Hepatitis C virus, subtype 1a) [nM] | EC50 ([3]; Hepatitis C virus, genotype 1b) [nM] | pKa [4] | EC50 [2] [nM] | EC50 [3] [nM] | EC50 [1] [nM] |
| --- | --- | --- | --- | --- | --- | --- | --- |
| O=C(C(=O)N1CCC[C@H]1C(=O)Nc1ccc(/C=C/c2ccc(NC(=O)[C@@H]3CCCN3C(=O)C(=O)c3ccccc3)cc2)cc1)c1ccccc1 | > 10000 | 447 | 4.6 |  |  |  |  |
| O=C1CN(C(C(=O)N2CCC[C@H]2C(=O)Nc2ccc(C#Cc3ccc(NC(=O)[C@@H]4CCCN4C(=O)C(c4ccccc4)N4CCNC(=O)C4)cc3)cc2)c2ccccc2)CCN1 (stereo partly specified) |  | 388 | < 4.6 | 2.5 |  |  |  |
| CN(C)[C@@H](Cc1ccccc1)C(=O)N1CCC[C@H]1C(=O)Nc1ccc(C#Cc2ccc(NC(=O)[C@@H]3CCCN3C(=O)[C@H](Cc3ccccc3)N(C)C)cc2)cc1 | 1490 | 3240 | 500 |  |  |  |  |
| O=C(Nc1ccc(/C=C/c2ccc(NC(=O)[C@@H]3CCCN3C(=O)[C@H](O)C3CCCCC3)cc2)cc1)[C@@H]1CCCN1C(=O)[C@H](O)C1CCCCC1 | > 10000 | 4650 | < 4.6 |  |  |  |  |
| O=C(Nc1ccc(C#Cc2ccc(NC(=O)[C@@H]3CCCN3C(=O)[C@@H](c3ccccc3)N3CCCC3)cc2)cc1)[C@@H]1CCCN1C(=O)[C@@H](c1ccccc1)N1CCCC1 | 1380 | 19 | < 4.6 | 8.1 |  |  |  |
| CN(C)[C@H](Cc1ccccc1)C(=O)N1CCC[C@H]1C(=O)Nc1ccc(C#Cc2ccc(NC(=O)[C@@H]3CCCN3C(=O)[C@@H](Cc3ccccc3)N(C)C)cc2)cc1 | 1730 | 1290 | < 4.6 |  |  |  |  |
| CC(C)C(=O)N[C@@H](C(=O)N1CCC[C@H]1C(=O)Nc1ccc(C#Cc2ccc(NC(=O)[C@@H]3CCCN3C(=O)[C@H](NC(=O)C(C)C)c3ccccc3)cc2)cc1)c1ccccc1 | > 10000 | 70 | 0.002 |  |  |  |  |
| C[C@H](C(=O)N1CCC[C@H]1C(=O)Nc1ccc(/C=C/c2ccc(NC(=O)[C@@H]3CCCN3C(=O)[C@@H](C)c3ccccc3)cc2)cc1)c1ccccc1 | > 10000 | > 10000 |  |  |  |  |  |
| CN(C)[C@@H](C(=O)N1CCC[C@H]1C(=O)Nc1ccc(C#Cc2ccc(NC(=O)[C@@H]3CCCN3C(=O)[C@@H](c3ccccc3)N(C)C)cc2)cc1)c1ccccc1 | 1900 | < 4.6 | < 4.6 |  |  |  |  |
| O=C(Nc1ccc(C#Cc2ccc(NC(=O)[C@@H]3CCCN3C(=O)C(c3ccccc3)N3CC[C@@H](O)C3)cc2)cc1)[C@@H]1CCCN1C(=O)C(c1ccccc1)N1CC[C@@H](O)C1 (stereo partly specified) | 3280 | 1.4 | 0.094 |  |  |  |  |
| O=C(Nc1ccc(C#Cc2ccc(NC(=O)[C@@H]3CCCN3C(=O)[C@@H](c3ccccc3)N3CCOCC3)cc2)cc1)[C@@H]1CCCN1C(=O)[C@@H](c1ccccc1)N1CCOCC1 | > 10000 | 125 | < 4.6 | 4.6 |  |  |  |
| CC(C)(C)OC(=O)N[C@H](C(=O)N1CCC[C@H]1C(=O)Nc1ccc(C#Cc2ccc(NC(=O)[C@@H]3CCCN3C(=O)[C@@H](NC(=O)OC(C)(C)C)c3ccccc3)cc2)cc1)c1ccccc1 | > 10000 | > 10000 | < 4.6 |  |  |  |  |
| C[C@@](O)(C(=O)N1CCC[C@H]1C(=O)Nc1ccc(Br)cc1)c1ccccc1 |  | > 1300 | 380 |  |  |  |  |
| CC(=O)N(C)C(C(=O)N1CCC[C@H]1C(=O)Nc1ccc(C#Cc2ccc(NC(=O)[C@@H]3CCCN3C(=O)C(c3ccccc3)N(C)C(C)=O)cc2)cc1)c1ccccc1 (single isomer, unassigned; diastereomer 2) | > 10000 |  |  |  | > 5000 | 632 |  |
| O=C(Nc1ccc(/C=C/c2ccc(NC(=O)[C@@H]3CCCN3C(=O)[C@@H](O)C3CCCCC3)cc2)cc1)[C@@H]1CCCN1C(=O)[C@@H](O)C1CCCCC1 | 6740 | 970 | 63 |  |  |  |  |
| N[C@H](C(=O)N1CCC[C@H]1C(=O)Nc1ccc(C#Cc2ccc(NC(=O)[C@@H]3CCCN3C(=O)[C@@H](N)c3ccccc3)cc2)cc1)c1ccccc1 | > 10000 | > 9400 | < 4.6 |  |  |  |  |
| CC(=O)N(C)C(C(=O)N1CCC[C@H]1C(=O)Nc1ccc(C#Cc2ccc(NC(=O)[C@@H]3CCCN3C(=O)C(c3ccccc3)N(C)C(C)=O)cc2)cc1)c1ccccc1 (single isomer, unassigned; diastereomer 1) |  |  |  |  | 2450 | 57 |  |

| SMILES | EC50 [1, 5] [nM] | EC50 ([2]; Hepatitis C virus, subtype 1a) [nM] | EC50 ([3]; Hepatitis C virus, genotype 1b) [nM] | pKa [4] | EC50 [2] [nM] | EC50 [3] [nM] | EC50 [1] [nM] |
| --- | --- | --- | --- | --- | --- | --- | --- |
| CCOC(=O)N[C@@H](C(=O)N1CCC[C@H]1C(=O)Nc1ccc(C#Cc2ccc(NC(=O)[C@@H]3CCCN3C(=O)[C@H](NC(=O)OCC)c3ccccc3)cc2)cc1)c1ccccc1 | > 10000 | 114 | 0.018 |  |  |  |  |
| O=C(Nc1ccc(/C=C/c2ccc(NC(=O)[C@@H]3CCCN3C(=O)c3nccc4ccccc34)cc2)cc1)[C@@H]1CCCN1C(=O)c1nccc2ccccc12 | > 10000 | 390 | 22 |  |  |  |  |
| CCN(C)C(C(=O)N1CCC[C@H]1C(=O)Nc1ccc(C#Cc2ccc(NC(=O)[C@@H]3CCCN3C(=O)C(c3ccccc3)N(C)CC)cc2)cc1)c1ccccc1 (stereo partly specified) | 2790 | 7.9 | ≤ 0.13 |  |  |  |  |
| C[C@@H](C(=O)N1CCC[C@H]1C(=O)Nc1ccc(/C=C/c2ccc(NC(=O)[C@@H]3CCCN3C(=O)[C@H](C)c3ccccc3)cc2)cc1)c1ccccc1 | 2500 | 772 |  |  |  |  |  |
| CC(C)OC(=O)N[C@@H](C(=O)N1CCC[C@H]1C(=O)Nc1ccc(C#Cc2ccc(NC(=O)[C@@H]3CCCN3C(=O)[C@H](NC(=O)OC(C)C)c3ccccc3)cc2)cc1)c1ccccc1 | > 10000 | 137 | 0.28 |  |  |  |  |
| CN(C)[C@H](C(=O)N1CCC[C@H]1C(=O)Nc1ccc(C#Cc2ccc(NC(=O)[C@@H]3CCCN3C(=O)[C@H](c3ccccc3)N(C)C)cc2)cc1)c1ccccc1 | 1200 | 628 | < 4.6 |  |  |  |  |
| CN(C)C(C)(C(=O)N1CCC[C@H]1C(=O)Nc1ccc(C#Cc2ccc(NC(=O)[C@@H]3CCCN3C(=O)C(C)(c3ccccc3)N(C)C)cc2)cc1)c1ccccc1 (stereo in doubt; 5l.1) |  |  |  |  | 100 |  | 697 |
| O=C(Nc1ccc(C#Cc2ccc(NC(=O)[C@@H]3CCCN3C(=O)C(c3ccccc3)N3CC[C@H](O)C3)cc2)cc1)[C@@H]1CCCN1C(=O)C(c1ccccc1)N1CC[C@H](O)C1 (stereo partly specified) | > 10000 | 3 | 0.5 |  |  |  |  |
| CS(=O)(=O)N[C@@H](C(=O)N1CCC[C@H]1C(=O)Nc1ccc(C#Cc2ccc(NC(=O)[C@@H]3CCCN3C(=O)[C@H](NS(C)(=O)=O)c3ccccc3)cc2)cc1)c1ccccc1 | > 10000 | 71 | < 4.6 |  |  |  |  |
| N[C@@H](C(=O)N1CCC[C@H]1C(=O)Nc1ccc(C#Cc2ccc(NC(=O)[C@@H]3CCCN3C(=O)[C@H](N)c3ccccc3)cc2)cc1)c1ccccc1 | 3760 | 910 | < 4.6 |  |  |  |  |
| CC(C)(C)OC(=O)N[C@@H](C(=O)N1CCC[C@H]1C(=O)Nc1ccc(C#Cc2ccc(NC(=O)[C@@H]3CCCN3C(=O)[C@H](NC(=O)OC(C)(C)C)c3ccccc3)cc2)cc1)c1ccccc1 | > 10000 | 245 | 0.002 |  |  |  |  |
| CN1CCN(C(C(=O)N2CCC[C@H]2C(=O)Nc2ccc(C#Cc3ccc(NC(=O)[C@@H]4CCCN4C(=O)C(c4ccccc4)N4CCN(C)CC4)cc3)cc2)c2ccccc2)CC1 (single isomer, unassigned; diastereomer 2) |  |  |  |  | 2700 | 4.4 | 1360 |
| CCCOC(=O)N[C@@H](C(=O)N1CCC[C@H]1C(=O)Nc1ccc(C#Cc2ccc(NC(=O)[C@@H]3CCCN3C(=O)[C@H](NC(=O)OCCC)c3ccccc3)cc2)cc1)c1ccccc1 | > 10000 | 88 | 0.16 |  |  |  |  |
| O=C(Nc1ccc(C#Cc2ccc(NC(=O)[C@@H]3CCCN3C(=O)C(c3ccccc3)N3CCC(O)CC3)cc2)cc1)[C@@H]1CCCN1C(=O)C(c1ccccc1)N1CCC(O)CC1 (single isomer, unassigned; diastereomer 2) |  |  |  |  | 600 | 4.6 | 2970 |
| CC(=O)N1CCN(C(C(=O)N2CCC[C@H]2C(=O)Nc2ccc(C#Cc3ccc(NC(=O)[C@@H]4CCCN4C(=O)C(c4ccccc4)N4CCN(C(C)=O)CC4)cc3)cc2)c2ccccc2)CC1 (stereo partly specified) | > 10000 | 37 | 0.42 |  |  |  |  |
| CN(C)C(C)(C(=O)N1CCC[C@H]1C(=O)Nc1ccc(C#Cc2ccc(NC(=O)[C@@H]3CCCN3C(=O)C(C)(c3ccccc3)N(C)C)cc2)cc1)c1ccccc1 (single isomer, unassigned; diastereomer 2) | 769 |  | < 4.6 |  | 1080 |  |  |
